Test results as given in the EternaBench riboswitch data.

Test system: MS2 coat protein
Test: apparent Kd, MS2 coat protein; higher = weaker binding; RNA-MaP array; FMN 200 µM where present
Procedure, shortened: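 Stalled E. coli RNA polymerase produced the designs on Illumina sequencing-chip clusters. SNAP-549-labelled MS2 coat protein was added from 0.7 or 1.5 nM, doubling to 3 µM, without and then with constant ligand, in 100 mM Tris-HCl pH 7.5, 80 mM KCl, 4 mM MgCl2, BSA, DTT, yeast tRNA and Tween-20. The apparent Kd is the median of filtered per-cluster fits of green signal normalised to red-channel RNA signal and control-cluster median Fmax.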

[1] = designed as: OFF switch for flavin mononucleotide, no ligand
[2] = ligand present: flavin mononucleotide, designed as: OFF switch for flavin mononucleotide
[3] = designed as: ON switch for flavin mononucleotide, no ligand
[4] = ligand present: flavin mononucleotide, designed as: ON switch for flavin mononucleotide

Sequence | apparent Kd [1] [µM] | apparent Kd [2] [µM] | apparent Kd [3] [µM] | apparent Kd [4] [µM]
CCAUGACAAAGUCAUGGUUAACGAACAUGAGGAUCACCCAUGUAGGAUAUGCUACUCAAAGAGUAGCAGAAGGACAUGUGCCUU | 0.0343 | 0.259 |  | 
GAAGCACAUGAGGAUCACCCAUGUGAGGAUAUCCGUCUGGUCCGGCCGGACCAGUACCGGAGAAGGCGCGUAAA | 0.0591 | 0.042 |  | 
CUUUUACAUGAGGAUCACCCAUGUUAUGGCGGGUCAGGAUAUAGAUCGGAUGCGUUCUGUCUAGAAGGGACAUGUU |  |  | 0.0522 | 0.0334
GUAGCAUACCGAGGAUAUUCCCGGAAACGGAAAACAUGAGGAUCACCCAUGUGGCGAAAGCCUUGGGAGAAGGCGGAAUGCUAC |  |  | 0.0254 | 0.0194
GGUUGUUAUGACAGCGAGUGUUAGAGAAGGUACAUGAGGAUCACCCAUGUACGUGAUCUUGCGAGUAAGGAUAUCUGUUAUUCA | 0.00565 | 0.00583 |  | 
UGUUGUAUUACAGGAUAUCUAUGUUUUUUAUUUAGAGAAGGGUAUUCACAUGAGGAUCACCCAUGUAUAUACGAGGAAGUUGUG |  |  | 0.049 | 0.049
GACUCGUAAGUGAGGAUAUGGCUGUGCAGCUACAGCCAGAAGGCACAUGAGGAUCACCCAUGUGAUGGAAUUUU | 0.0159 | 0.0306 |  | 
GUCUACCAGCUAGGAUAUGCAGUACAUUAAAAUGUAGAAGGAGCACGAUCCAGACAUGAGGAUCACCCAUGUGGGCGGUAGGCA | 0.0209 | 0.0186 |  | 
AAGUUUUUACAAGGAUAUCAAUUUUAUCUUAAUUCAACAUGAGGAUCACCCAUGUAACAAUGGAGUGAGAAGGUGUAAUGGCUU |  |  | 0.617 | 0.234
UAAUAGUGAGGAUAUACAGAAUCUGGGUCCCGCGUGUUGAGACAUGAGGAUCACCCAUGUAGAAGGCACAAAAU | 0.108 | 0.0425 |  | 
GUGUACAGAGGAUAUACACGAGUAGUUACGAAAGUAACUACACAUGAGGAUCACCCAUGUAGAAGGCUGUACAC | 0.025 | 0.0303 |  | 
GACAUGAGGAUCACCCAUGUCCCUCCAGAAGGCUGGCGCGCGAAACCUAUAUCGGUUCCGGGCACAGAGGAUAUGGGCGGUUGG |  |  | 0.199 | 0.0272
GCCCAGCCCAGGCCCACGGCAUCACAGGAUAUGCCGAUAACAUGAGGAUCACCCAUGUCAACUCCGCAGAAGGGUGAUAUCGUG |  |  | 0.121 | 0.0221
GUGAACGGAGGAUAUAUAUGGGCAGCAUACGCUGCAGCUUCACAUGAGGAUCACCCAUGUAGAAGGCUGUACAC | 0.00764 | 0.0239 |  | 
GGAGCCGACACUGAGGAUAUUCAUAUUAAAACAUGAGGAUCACCCAUGUAGGCCAGAAGGCCUUGGGAGAAGGCAGGCCGGCUCG |  |  | 0.377 | 0.0265
UCACGGGACUGAGGAUAUACAUGAAUUAUUUUUGUAGAAGGCAGAAUGUUAGAUUAUUCACUAUACAUGAGGAUCACCCAUGUU | 0.0253 | 0.0182 |  | 
AUGAAGAAUUAAGGAUAUUGAUUACAUAUGUUUAACAUGAGGAUCACCCAUGUGGGUUGCGGUAUCGAGAAGGUAAAUUAAAAG |  |  | 0.198 | 0.178
UCAUUUAUUACAGGAUAUGUUAGUAUACAGUUGUUUGGUUAUUACAUAAUAACAGAAGGGUAGAACAUGAGGAUCACCCAUGUA |  |  | 0.244 | 0.113
AGGUAAACCACAGGAUAUGGCUAGCAUAGCUAGCCAGAAGGGUGGUCGUAACCAUGUAAAUACAUGAGGAUCACCCAUGUAUCC |  |  | 0.0898 | 0.036
UUAUCUCAUGAGAAGGACAUGAGGAUCACCCAUGUAGGAUAUCAUGGGUCAGUGGAAUUGAAUCUUCGGAUUCAAUUACUCUAC |  |  | 0.0606 | 0.0115
CUUUUGUGAGGAUAUGUGGCUUCGAUCGUGAGAUCGAGGCUACAGAAGGCACAUGAGGAUCACCCAUGUUCCUC | 0.0604 | 0.777 |  | 
CUGAGCUUAGGAUAUACGUGUUGAUCUGAUCUCGACCUAUUACAUGAGGAUCACCCAUGUAGAAGGGAGCCGGA | 0.0176 | 0.0193 |  | 
UGAGCGACCACAGGAUAUACUUAGGAAGACCGAGUAGAAGGGUGGAAGAGCGUGCAGUGACAUGAGGAUCACCCAUGUGGUUGU |  |  | 0.156 | 0.0701
GAUGUAUUCGUAGGAUAUCCGUCGCCACCGUGUGGAGAAGGACGAACAUGAGGAUCACCCAUGUAUCAUGGUGUAGACGCUUUC | 0.0636 | 0.0709 |  | 

Sequence | apparent Kd [1] [µM] | apparent Kd [2] [µM] | apparent Kd [3] [µM] | apparent Kd [4] [µM]
CAGAAGUCAGGAUAUGCAUGGCGGGACUUGCGUCGUGGCGUGCAGAAGGGACAUGAGGAUCACCCAUGUAAAGU | 0.0535 | 0.0697 |  | 
AAAACACAUGAGGAUCACCCAUGUAUCUGGACCAUAGGAUAUCCGCGCCCAAUAAGGUGUGGAGAAGGGUGAGCCC |  |  | 0.158 | 0.181
GCACUCAAGUUAGGAUAUGGAUCGGAAAACGAUCCAGAAGGAAUAUGGGAACAUGAGGAUCACCCAUGUUCCACAAACGAGUGC |  |  | 0.0409 | 0.0221
UUACUACAUGAGGAUCACCCAUGUCAGGAUAUUGUCUAUACCUUGGAAUACGUGUCGACAAGAAGGGACUAUAU | 0.0211 | 0.024 |  | 
AAACUGCCACAUGAGGAUCACCCAUGUAAAUAAAGUAUUUGGAGAAGGGCGAUAGCAAAGCUAUCGCAGGAUAUCCUCAGGCAG |  |  | 0.801 | 0.0879
GGUCUACAUGAGGAUCACCCAUGUAAGGAUAUCGUCACUGGAGCUUCGGCUCCAGUGACGAGAAGGUACGUAAU | 0.0317 | 0.0337 |  | 
UUUUUUUUAGUAAGGAUAUGAUGCAGGAAACUGCGUCAGAAGGUACAUGAGGAUCACCCAUGUUAAUUUUGUUU | 0.0188 | 0.0204 |  | 
GUACGUGGACAGAAGGCGACAUGAGGAUCACCCAUGUUGGCUCGGGUACGAGCGAUCCGCGUGAUUGAGGAUAUGUCUGCGGGC | 0.02 | 0.0808 |  | 
AACGUUCGAGGAUAUGUGGCGCUGCACAUGAGGAUCACCCAUGUGAGGACUUGCAGCAUCACAGAAGGUGACCUGC | 0.094 | 0.0846 |  | 
AACAGCUCGUCAGGAUAUAUUUUCAUUAUAUGUAUUUAUGUACAUGAGGAUCACCCAUGUUGUUUGUAGAAGGGACGAGCUGAA | 0.0136 | 0.0114 |  | 
AAAAAAAAAAUGCAGGAUAUGGGAAAAAAAACAUGAGGAUCACCCAUGUAAAAAAAAAAAAAAAACUAGAAGGGUAAAAAAAAAAA |  |  | 0.0803 | 0.0623
UUGGACGUCGUAGGAUAUGUAGGAUAUUCCUACAUGAGGAUCACCCAUGUUGACAGGGAAGAAGGACAGAAGGACGAUGUCCAU |  |  | 0.017 | 0.00401
ACUCAGUCAGGAUAUCGUUAAUUUAAUUGUUUGUUUUAGUUCGAGAAGGGACAUGAGGAUCACCCAUGUACUCA | 0.0253 | 0.0512 |  | 
CAAUUGGCACAGAAGGGUGACAUGAGGAUCACCCAUGUAGCGUGGCUCUCAGGAGGAGCCACGCCACAGGAUAUGUGCGGGCAC |  |  | 0.0332 | 0.0632
GCACUGGAUGUAGGAUAUCAGGACGAUAAGUCCUGAGAAGGACAUGAGGAUCACCCAUGUAAAACUCACCAGUGCUAUAAUAUA | 0.0128 | 0.0177 |  | 
GCCUACUGGCGAGGAUAUUCUGUGCGGUUCCGGCUCGUGUCUGUUACAUGAGGAUCACCCAUGUGGGAGAAGGUGUCUGUGGCC | 0.00753 | 0.00741 |  | 
CUAUGCGGAAUAGGAUAUUCGAUCAUGAGGAUAGAAGAAGGGUUACAUGAGGAUCACCCAUGUAUGCACAUGAGGAUCCCUUAG | 0.221 | 0.243 |  | 
AUCCGGCGUGUAGGAUAUGGAAAAGAAAAGGAUCCAGAAGGACAUGAGGAUCACCCAUGUACAUGUAAACAGUCAUCACCGGAA | 0.0362 | 0.0589 |  | 
CCAUGGCUGUGAGGAUAUGUCUGACAAAGUCAGACAGAAGGCACAUGAGGAUCACCCAUGUGAGGAAAACCACAUUUGCCAUGG | 0.00581 | 0.00629 |  | 
CACAUGUGAGGAUAUGUAAUAAAGGCGACGCGGGUCGCCCGACAGAAGGCACAUGAGGAUCACCCAUGUGAUGA | 0.037 | 0.098 |  | 
GCGUAAUAGGUGUAGCUAGUCGUUCAAGAAGGGUGAAGAACAUGAGGAUCACCCAUGUGGUCUAUACAGGAUAUUGAUAUACGC |  |  |  | 0.0666
UUUAUAUUCAGAGGAUAUUAAUGUAGUAUAAUAUAAGAAGGCUGUUUGUUUUGUAAAGUUAUUAUACAUGAGGAUCACCCAUGU |  |  | 0.0184 | 0.0155
CCCUCACAUGAGGAUCACCCAUGUCAGGAUAUUCGAGGCGCAAAUACGCCAAAUGCAGGAAGAAGGGACGUGCC | 0.0155 | 0.0224 |  | 
AGGGCUGCUCAGGAUAUCCGUAAAAGCCGAGAAGGAGAAGGGAGCACAUGAGGAUCACCCAUGUGAUCCGAAAA | 0.0216 | 0.044 |  | 
